Experiments:
Cortex [1] = test: Drug uptake in LPS-stimulated CD1 mouse cortex at 5 to 7 mBq, iv administered 5 days post LPS challenge; format: ADME, organism-based; details: in vivo, 120 h
Procedure, shortened: (§1)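 Male CD1 mice given LPS (strain O111:B4, 5 mg/kg in saline, i.p.) 5 days before study. [11C]radioligand ([…], ~150 GBq/μmol, 0.2 mL saline) injected into the tail vein. Mice killed at 60 min and brain regions dissected and γ-counted. Uptake given as %ID/g tissue and as blood-normalized %ID/g tissue × body weight (kg). Mean ± SD, n=3.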

[2] = Drug uptake in LPS-stimulated CD1 mouse brainstem at 5 to 7 mBq, iv in presence of AM630; format: ADME, organism-based; details: in vivo
Procedure, shortened: (§2)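 Blocking study in male CD1 mice, either controls or LPS-treated (5 mg/kg LPS O111:B4 i.p., 5 days earlier). AM630 (3 mg/kg) or GW405833 (2 mg/kg) was given s.c. in 0.1 mL DMSO; vehicle controls received DMSO alone. [11C]radioligand ([…], ~150 GBq/μmol) was injected i.v. 30 min later. Tissues harvested at 60 min and γ-counted. Mean ± SD, n=3.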

Brain [3] = test: Drug uptake in CD1 mouse brain at 5 to 7 mBq, iv in presence of GW-405833; format: ADME, organism-based; details: in vivo; procedure, shortened: as §2
Brain [4] = test: Drug uptake in LPS-stimulated CD1 mouse brain at 5 to 7 mBq, iv administered 5 days post LPS challenge; format: ADME, organism-based; details: in vivo, 120 h; procedure, shortened: as §1
[5] = Ratio of drug uptake in brain to blood in LPS-stimulated CD1 mouse at 5 to 7 mBq, iv; format: ADME, tissue-based; procedure, shortened: as §1
Cannabinoid receptor 2 = Cannabinoid receptor 2 (Homo sapiens, UniProt P34972); test: Agonist activity at CB2 receptor; format: functional
Sequence of Cannabinoid receptor 2 (P34972 whole entry): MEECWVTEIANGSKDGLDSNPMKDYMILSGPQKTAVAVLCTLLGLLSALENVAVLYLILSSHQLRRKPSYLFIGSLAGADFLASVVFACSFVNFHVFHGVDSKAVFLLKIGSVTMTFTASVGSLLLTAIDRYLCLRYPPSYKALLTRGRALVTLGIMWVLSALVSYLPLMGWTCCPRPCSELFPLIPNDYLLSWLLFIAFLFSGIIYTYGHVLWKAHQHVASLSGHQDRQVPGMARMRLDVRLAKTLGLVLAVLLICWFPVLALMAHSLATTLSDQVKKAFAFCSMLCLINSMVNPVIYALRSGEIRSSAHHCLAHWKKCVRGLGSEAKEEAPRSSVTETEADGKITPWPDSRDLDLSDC

Brain [6] = test: Drug uptake in CD1 mouse brain at 5 to 7 mBq, iv after 3 mins; format: ADME, organism-based; details: in vivo, 0.05 h
Procedure, shortened: (§3)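 Dynamic small-animal PET of an LPS-5-day-treated and a control CD1 mouse. Both were injected simultaneously via the tail vein with [11C]radioligand (~3000 mCi/μmol) and imaged for 90 min in 28 frames. Images reconstructed by 2D OSEM after scatter subtraction. Whole-brain ROIs drawn on mean images gave time-SUV curves.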

Hippocampus [7] = test: Drug uptake in CD1 mouse hippocampus at 5 to 7 mBq, iv after 60 mins; format: ADME, organism-based; details: in vivo, 1 h
Procedure, shortened: (§4)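 Male CD-1 mice (23-28 g). [11C]radioligand given into a lateral tail vein at […], specific radioactivity ~150 GBq/μmol, in 0.2 mL saline. Mice killed by cervical dislocation at several times after injection. Organs and brain regions dissected on ice, weighed and γ-counted against injectate standards. Uptake given as %ID/g tissue, mean ± SD, n=3.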

Kidney = test: Drug uptake in CD1 mouse kidney at 5 to 7 mBq, iv; format: ADME, organism-based; details: in vivo; procedure, shortened: as §4
[8] = Drug uptake in LPS-stimulated CD1 mouse brainstem at 5 to 7 mBq, iv administered 5 days post LPS challenge; format: ADME, organism-based; details: read-out: Drug uptake; procedure, shortened: as §1
Spleen [9] = test: Drug uptake in CD1 mouse spleen at 5 to 7 mBq, iv; format: ADME, organism-based; details: in vivo; procedure, shortened: as §4
Brain [10] = test: Drug uptake in LPS-stimulated CD1 mouse brain at 5 to 7 mBq, iv administered 5 days post LPS challenge measured after 3 mins; format: ADME, organism-based; details: in vivo, 0.05 h; procedure, shortened: as §3
[11] = Drug uptake in APPswe/PS1dE9 mouse brainstem at 5 to 7 mBq, iv; format: ADME, tissue-based; details: in vivo
Procedure, shortened: (§5)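 Female APPswe/PS1dE9 bigenic mice (line 85, C57Bl/6J background), 18 months old. [11C]radioligand given into a lateral tail vein at […], specific radioactivity ~150 GBq/μmol, in 0.2 mL saline. Mice killed by cervical dislocation at 60 min. Brain regions dissected on ice, weighed and γ-counted against injectate standards. Uptake expressed as blood-normalized %ID/g tissue × body weight (kg).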

Heart = test: Drug uptake in CD1 mouse heart at 5 to 7 mBq, iv; format: ADME, organism-based; details: in vivo; procedure, shortened: as §4
Cerebellum [12] = test: Drug uptake in LPS-stimulated CD1 mouse cerebellum at 5 to 7 mBq, iv in presence of AM630; format: ADME, organism-based; details: in vivo; procedure, shortened: as §2
[13] = Drug uptake in CD1 mouse brainstem at 5 to 7 mBq, iv after 60 mins; format: ADME, organism-based; details: in vivo, 1 h; procedure, shortened: as §4
Brain [14] = test: Drug uptake in CD1 mouse brain at 5 to 7 mBq, iv in presence of AM630; format: ADME, organism-based; details: in vivo; procedure, shortened: as §2
Brain [15] = test: Drug uptake in APPswe/PS1dE9 mouse brain at 5 to 7 mBq, iv; format: ADME, organism-based; details: in vivo; procedure, shortened: as §5
Brain [16] = test: Drug uptake in LPS-stimulated CD1 mouse brain at 5 to 7 mBq, iv in presence of AM630; format: ADME, organism-based; details: in vivo; procedure, shortened: as §2
Cerebellum [17] = test: Drug uptake in APPswe/PS1dE9 mouse cerebellum at 5 to 7 mBq, iv; format: ADME, organism-based; details: in vivo; procedure, shortened: as §5
Hippocampus [18] = test: Drug uptake in LPS-stimulated CD1 mouse hippocampus at 5 to 7 mBq, iv administered 5 days post LPS challenge; format: ADME, organism-based; details: in vivo, 120 h; procedure, shortened: as §1
Hippocampus [19] = test: Drug uptake in LPS-stimulated CD1 mouse hippocampus at 5 to 7 mBq, iv in presence of AM630; format: ADME, organism-based; details: in vivo; procedure, shortened: as §2
Intestine = test: Drug uptake in CD1 mouse intestine at 5 to 7 mBq, iv; format: ADME, organism-based; details: in vivo; procedure, shortened: as §4
Spleen [20] = test: Drug uptake in CD1 mouse spleen at 5 to 7 mBq, iv after 60 mins in presence of AM630; format: ADME, organism-based; details: in vivo, 1 h; procedure, shortened: as §2
Cerebellum [21] = test: Drug uptake in CD1 mouse cerebellum at 5 to 7 mBq, iv after 60 mins; format: ADME, organism-based; details: in vivo, 1 h; procedure, shortened: as §4
Cortex [22] = test: Drug uptake in LPS-stimulated CD1 mouse cortex at 5 to 7 mBq, iv in presence of AM630; format: ADME, organism-based; details: in vivo; procedure, shortened: as §2
Brain [23] = test: Drug uptake in CD1 mouse brain at 5 to 7 mBq, iv; format: ADME, organism-based; details: in vivo; procedure, shortened: as §4
Cortex [24] = test: Drug uptake in APPswe/PS1dE9 mouse cortex at 5 to 7 mBq, iv; format: ADME, organism-based; details: in vivo; procedure, shortened: as §5
Cortex [25] = test: Drug uptake in CD1 mouse cortex at 5 to 7 mBq, iv after 60 mins; format: ADME, organism-based; details: in vivo, 1 h; procedure, shortened: as §4
Cerebellum [26] = test: Drug uptake in LPS-stimulated CD1 mouse cerebellum at 5 to 7 mBq, iv administered 5 days post LPS challenge; format: ADME, organism-based; details: in vivo, 120 h; procedure, shortened: as §1
Liver = test: Drug uptake in CD1 mouse liver at 5 to 7 mBq, iv; format: ADME, organism-based; details: in vivo; procedure, shortened: as §4

**Q.** Which Drug uptake (Cortex [1]) does the source give for `Cc1s/c(=N\C(=O)C2C(C)(C)C2(C)C)n(CCO[11CH3])c1C` here?
**A.** 1.7 % ID/g

**Q.** And the Drug uptake [2]?
**A.** Not Active

**Q.** What about the Drug uptake (Brain [3]) of the same molecule?
**A.** Not Active

**Q.** What about the Drug uptake (Brain [4]) of the same molecule?
**A.** 1.5 % ID/g

**Q.** And the Kp [5]?
**A.** 3.3

**Q.** What about the Ki (Cannabinoid receptor 2) of the same molecule?
**A.** 0.7 nM

**Q.** And the SUV (Brain [6])?
**A.** 0.5

**Q.** And the Drug uptake (Hippocampus [7])?
**A.** 0.3 % ID/g

**Q.** What about the Drug uptake (Kidney) of the same molecule?
**A.** 2.2 % ID/g

**Q.** And the tissue uptake at 120 h [8]?
**A.** 2.1 %ID/g

**Q.** And the Drug uptake (Spleen [9])?
**A.** 1.3 % ID/g

**Q.** What about the SUV (Brain [10]) of the same molecule?
**A.** 2.3

**Q.** And the Drug uptake [11]?
**A.** Not Active

**Q.** What about the Drug uptake (Heart) of the same molecule?
**A.** 0.7 % ID/g

**Q.** And the Drug uptake (Cerebellum [12])?
**A.** Not Active

**Q.** What about the Drug uptake [13] of the same molecule?
**A.** 0.3 % ID/g

**Q.** What about the Drug uptake (Brain [14]) of the same molecule?
**A.** Not Active

**Q.** And the Drug uptake (Brain [15])?
**A.** Not Active

**Q.** And the Drug uptake (Brain [16])?
**A.** Not Active

**Q.** And the Drug uptake (Cerebellum [17])?
**A.** Not Active

**Q.** What about the Drug uptake (Hippocampus [18]) of the same molecule?
**A.** 1.9 % ID/g

**Q.** And the Drug uptake (Hippocampus [19])?
**A.** Not Active

**Q.** And the Drug uptake (Intestine)?
**A.** 1.5 % ID/g

**Q.** And the Drug uptake (Spleen [20])?
**A.** Not Active

**Q.** What about the Drug uptake (Cerebellum [21]) of the same molecule?
**A.** 0.3 % ID/g

**Q.** And the Drug uptake (Cortex [22])?
**A.** Not Active

**Q.** What about the Drug uptake (Brain [23]) of the same molecule?
**A.** 0.3 % ID/g

**Q.** What about the Drug uptake (Cortex [24]) of the same molecule?
**A.** Not Active

**Q.** And the Drug uptake (Cortex [25])?
**A.** 0.3 % ID/g

**Q.** And the Drug uptake (Cerebellum [26])?
**A.** 1.8 % ID/g

**Q.** And the Drug uptake (Liver)?
**A.** 4.9 % ID/g

Reference: ChEMBL document CHEMBL1250427, “Synthesis and biodistribution of [11C]A-836339, a new potential radioligand for PET imaging of cannabinoid type 2 receptors (CB2)” (Bioorg Med Chem, 2010)
